The test system of assay [1] is Calf thymus DNA. In words: Apparent binding constant against calf thymus DNA-drug complex; Not measurable. The class given is nucleic-acid assay. Particulars: Bos taurus. In a few lines:
(§1)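 Calf thymus DNA; spectral titration; binding isotherms in 0.01 M phosphate buffer, pH 7.0, 20 °C; Kapp (per base pair) and Bapp (drug binding sites per base pair) taken from Scatchard plot.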

The subject of assay [2] is Calf thymus DNA. In words: Apparent number of binding sites per base pairs in DNA; Not measurable. The class given is nucleic-acid assay. The settings on record: Bos taurus. In outline: as §1
Assay [3] deals with P388. As to the kind of experiment: Percent of increased life span of P388 cells implanted CDF1 male mice. It counts as functional, Mus musculus. In outline: (§2)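 CDF1 male mice, groups of seven, given 10^6 P388 cells ip on day 0; drug ip in 5% DMSO–saline on days 1, 5 and 9; controls received vehicle; range of doses tested, optimal nontoxic dose listed; median survival time; %ILS = (treated − control)/control × 100; average of two or more experiments.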

Assay [4] has as its system P388. In words: Concentration required for 50% inhibition of incorporation of labeled uridine by P388 cells for the synthesis of RNA (in vitro). The class given is functional. Particulars: Mus musculus, read-out: ED50 (the source's name).
Assay [5] concerns P388. As to the kind of experiment: Concentration required for 50% inhibition of incorporation of labeled thymidine by p388 cells for synthesis of DNA (in vitro). The settings on record: Mus musculus, read-out: ED50 (the source's name). The class given is functional.
Assay [6] concerns P388. In words: Optimal dose for antitumor activity was measured in P388 cells of CDF1 male mice in vivo; Highest dose tested. It counts as functional, Mus musculus. In outline:
as §2

Assay [7] deals with CCRF-CEM. As to the kind of experiment: In vitro antitumor activity against human lymphoblastic leukemia cells. The class given is functional. Particulars: read-out: ID50 (the source's name). In a few lines:
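Human lymphoblastic leukemia CCRF-CEM cells grown in suspension culture; growth inhibition in vitro; ID50 (ng/mL) reported as the 50% inhibitory dose.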

The subject of assay [8] is P388. As to the kind of experiment: Median survival time of the P388 cells implanted CDF1 male mice in vivo. It counts as functional, Mus musculus. In outline: as §2
The test system of assay [9] is P388. As to the kind of experiment: Concentration required for 50% inhibition of incorporation of labeled thymidine by p388 cells for synthesis of DNA (in vitro); e indicates values are high and variable. It counts as functional, cell-based. Particulars: Mus musculus.
For assay [10], the system named is P388. In words: Concentration required for 50% inhibition of incorporation of labeled uridine by P388 cells for the synthesis of RNA (in vitro); e indicates values are high and variable. Particulars: Mus musculus. The class given is functional, cell-based.

Data on seven compounds can be found in ChEMBL document CHEMBL1121923, “N2- and C-7 substituted actinomycin D analogues: synthesis, DNA-binding affinity, and biochemical and biological properties. Structure-activity relationship” (J Med Chem, 1981).

≈ marks a conversion by molar mass, not a printed value. Where only a bound is given, the exact number is not on record here.

`Cc1c2oc3c(C)c(OC(=O)C45CC6CC(CC(C6)C4)C5)cc(C(=O)N[C@@H]4C(=O)N[C@H](C(C)C)C(=O)N5CCC[C@@H]5C(=O)N(C)CC(=O)N(C)[C@@H](C(C)C)C(=O)O[C@@H]4C)c3nc-2c(C(=O)N[C@H]2C(=O)N[C@@H](C(C)C)C(=O)N3CCC[C@H]3C(=O)N(C)CC(=O)N(C)[C@H](C(C)C)C(=O)O[C@H]2C)c(N)c1=O`: the K app result in assay [1] is reported as “Not measurable”. In addition, the Bapp entry in assay [2] is given as “Not measurable”.
For orientation: ILS means the gain in survival time of treated over control animals, in per cent. Compound `Cc1c2oc3c(C)ccc(C(=O)N[C@@H]4C(=O)N[C@H](C(C)C)C(=O)N5CCC[C@H]5C(=O)N(C)CC(=O)N(C)[C@@H](C(C)C)C(=O)O[C@@H]4C)c3nc-2c(C(=O)N[C@@H]2C(=O)N[C@H](C(C)C)C(=O)N3CCC[C@H]3C(=O)N(C)CC(=O)N(C)[C@@H](C(C)C)C(=O)O[C@@H]2C)c(NCCCCCN)c1=O` displayed an ILS in [3] of 64%. In addition, the results for the EC50 in [4] and in assay [5] were 460 nM and more than 4600 nM, respectively. Besides, the Highest dose tested in assay [6] came out at 1.8 mg/kg. In [7], the IC50 amounted to 0.85 µg/mL (≈ 0.634 µM). Moreover, the MST in assay [8] came out at 18 days.
Take `Cc1c2oc3c(C)c(OC(=O)c4ccccc4)cc(C(=O)N[C@@H]4C(=O)N[C@H](C(C)C)C(=O)N5CCC[C@@H]5C(=O)N(C)CC(=O)N(C)[C@@H](C(C)C)C(=O)O[C@@H]4C)c3nc-2c(C(=O)N[C@H]2C(=O)N[C@@H](C(C)C)C(=O)N3CCC[C@H]3C(=O)N(C)CC(=O)N(C)[C@H](C(C)C)C(=O)O[C@H]2C)c(N)c1=O`: the ED50 result in [9] is “High and variable values”; in [10], “High and variable values”. Moreover, in [1], the K app entry is reported as “Not measurable”. For the same compound, the Bapp result in assay [2] is listed as “Not measurable”.
With `Cc1c2oc3c(C)c(OC(=O)c4ccc5ccccc5c4)cc(C(=O)N[C@@H]4C(=O)N[C@H](C(C)C)C(=O)N5CCC[C@@H]5C(=O)N(C)CC(=O)N(C)[C@@H](C(C)C)C(=O)O[C@@H]4C)c3nc-2c(C(=O)N[C@H]2C(=O)N[C@@H](C(C)C)C(=O)N3CCC[C@H]3C(=O)N(C)CC(=O)N(C)[C@H](C(C)C)C(=O)O[C@H]2C)c(N)c1=O`, the ED50 result in assay [9] is “High and variable values”; in assay [10], “High and variable values”. For the same compound, in [1], the K app entry is “Not measurable”. In assay [2], the Bapp result is “Not measurable”.
In the case of `CCCCCCOc1cc(C(=O)N[C@@H]2C(=O)N[C@H](C(C)C)C(=O)N3CCC[C@H]3C(=O)N(C)CC(=O)N(C)[C@@H](C(C)C)C(=O)O[C@@H]2C)c2nc3c(C(=O)N[C@@H]4C(=O)N[C@H](C(C)C)C(=O)N5CCC[C@H]5C(=O)N(C)CC(=O)N(C)[C@@H](C(C)C)C(=O)O[C@@H]4C)c(N)c(=O)c(C)c-3oc2c1C`, the ILS in assay [3] worked out at 24%. Further, in assay [6], the Highest dose tested is 0.9 mg/kg. For the same compound, the IC50 in assay [7] stood at 2.5 µg/mL (≈ 1.84 µM). In addition, the MST in assay [8] was 13 days.
In the same order, the values of `CCCCCCCOc1cc(C(=O)N[C@@H]2C(=O)N[C@H](C(C)C)C(=O)N3CCC[C@H]3C(=O)N(C)CC(=O)N(C)[C@@H](C(C)C)C(=O)O[C@@H]2C)c2nc3c(C(=O)N[C@@H]4C(=O)N[C@H](C(C)C)C(=O)N5CCC[C@H]5C(=O)N(C)CC(=O)N(C)[C@@H](C(C)C)C(=O)O[C@@H]4C)c(N)c(=O)c(C)c-3oc2c1C` are 24%, 0.9 mg/kg, 3 µg/mL (≈ 2.19 µM) and 13 days.
In turn, `Cc1c2oc3c(C)ccc(C(=O)N[C@@H]4C(=O)N[C@H](C(C)C)C(=O)N5CCC[C@H]5C(=O)N(C)CC(=O)N(C)[C@@H](C(C)C)C(=O)O[C@@H]4C)c3nc-2c(C(=O)N[C@@H]2C(=O)N[C@H](C(C)C)C(=O)N3CCC[C@H]3C(=O)N(C)CC(=O)N(C)[C@@H](C(C)C)C(=O)O[C@@H]2C)c(NCCCCN)c1=O` gave an ILS in assay [3] of 109%. Moreover, the EC50 in assay [4] stood at 346 nM; in [5] it was 3300 nM. For the same compound, the Highest dose tested in [6] was 1.8 mg/kg. For the same compound, the IC50 in [7] amounted to 0.6 µg/mL (≈ 0.452 µM). The MST in assay [8] was found to be 23 days.
